# Hits are enriched below; roughly 1.2% of the tested compounds scored in any of these assays.
# CAL PDZ FP-1: human CAL PDZ-peptide interaction inhibition | Q9HD26 | inhibition, % at 20 µM | 330,000 compounds, 0.02% hits | purified CAL PDZ, TMR-peptide fluorescence polarization, 1 h;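 active = highest replicate inhibition of at least 40%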
#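 Material: tagged CAL PDZ protein CerCALP, purified; buffer or medium: sodium phosphate/NaCl buffer pH 7.4 with TCEP, IgG, Thesit; also added: fluorescent TMR peptide probe; schedule: 1 h incubation at room temperature before polarization reading; technique: fluorescence polarization from S- and P-plane intensities, G-factor corrected; control set: unlabelled peptide and DMSO controls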
# CAL PDZ FP-2: blocks peptide binding to the human CAL PDZ domain; Q9HD26; purified CAL PDZ, TMR-peptide fluorescence polarization, 1 h; inhibition, % at 24.9 µM; 300,000 compounds, 0.92% hits;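 active = mean inhibition of at least 30% with at least half of replicates also reaching 30%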
# ARNT-TACC3 inh: ARNT/TACC3 interaction disruption; inhibition, % at 9.99 µM; 390,000 compounds, 0.66% hits; AlphaScreen His-ARNT PAS-B/GST-TACC3 binding, luminescence; TACC3 fragment carries E629A point mutation;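 active = mean inhibition of replicates at least 50% and at least half of replicates each reaching 50%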
# A number is an active result; – = inactive; · = not tested or not shown.
SMILES,CAL PDZ FP-1,CAL PDZ FP-2,ARNT-TACC3 inh
CC=Cc1ccc2n(c1=O)C[C@@H]1[C@@H](CO)[C@H](C(=O)NCc3ccncc3)N(Cc3cncnc3)[C@H]21 (mixture of isomers),·,·,–
Cc1ccccc1NC1=NC(=S)N(c2ccccc2)C12CCOC(C)(C)C2 (stereo not given),–,42,–
COc1ccc(CN(C)C[C@H]2OCCCC[C@@H](C)Oc3ccc(NS(=O)(=O)c4cn(C)cn4)cc3C(=O)N([C@H](C)CO)C[C@@H]2C)cc1,·,·,–
Cc1ccc(S(=O)(=O)N(C)C[C@@H]2OCCCC[C@@H](C)Oc3ccc(NS(=O)(=O)c4cccs4)cc3C(=O)N([C@@H](C)CO)C[C@@H]2C)cc1,·,·,–
C=CCOC(=O)C1=C(C)NC(C)=C(C(=O)OCC=C)C1c1ccco1,–,–,–
Cc1ccc(N=Nc2c(O)[nH]c3ccc(F)cc23)cc1,–,·,–
S=C(NCCc1ccccc1)N1CCN(Cc2ccc(Cl)c(Cl)c2)CC1,–,–,–
Cc1ccccc1C(=O)OC(C)CN1CCN(C)CC1 (stereo not given),–,116,–
COc1ccccc1-n1c(SCC(=O)O)nc2c(sc(=S)n2-c2ccc(Cl)c(C)c2)c1=O,–,–,–
O=C(NCCCN1CCOCC1)c1ccc2c(c1)N(Cc1ccccc1)CCS2,–,58,–
Cc1nnc(SCC(=O)N2CCCC(C(=O)c3ccc(Cl)cc3)C2)o1 (stereo not given),·,38,–
Cn1ncc(=S)[nH]c1=S,–,84.6,–
CCOc1c(C)cc(S(=O)(=O)NCc2ccccn2)c(C)c1C,·,67,–
CCCNC(=O)N[C@H]1CC[C@H](CCn2cc(-c3cccc(F)c3)nn2)O[C@H]1CO,·,·,–
C=C(C)Cn1c(SCCCO)nc2c1c(=O)[nH]c(=O)n2C,·,–,–
O=C(CN1CCN(c2ccc(O)cc2)CC1)N1CCc2ccccc21,–,49.3,·
COc1ccc(NC(=O)N(C)C[C@@H]2OCCCC[C@@H](C)Oc3ccc(NC(=O)Nc4ccccc4)cc3C(=O)N([C@@H](C)CO)C[C@H]2C)cc1,·,·,–
O=C(Nc1nnc(-c2ccc(Cl)cc2)o1)c1ccc(N2C(=O)CCC2=O)cc1,–,–,–
CCCC(=O)Nc1ccc2c(c1)OC[C@@H](C)N(CCC(F)(F)F)C[C@H](C)[C@@H](OC)CN(C)C2=O,·,·,–
CCCn1c(C2CC(=O)N(c3ccc(C)cc3)C2)nc2ccccc21 (stereo not given),–,–,–
CCCNC(=O)N(C)C[C@H]1Oc2cc(-c3cncnc3)ccc2S(=O)(=O)N([C@@H](C)CO)C[C@H]1C,·,·,–
CCSC1=N/C(=C\c2ccccc2)C(=O)N1,–,61,–
C[C@@H]1CN([C@@H](C)CO)C(=O)c2cc(NS(=O)(=O)c3ccccc3)ccc2O[C@H]1CN(C)Cc1ccc(C(=O)O)cc1,·,·,–
O=C(COc1cc(Cl)ccc1Cl)Nc1nnc(C2CC2)s1,–,37.3,–
CSc1nnc(-c2ccc(S(=O)(=O)N3CCCC3)cc2)n1C,–,–,–
SMILES,CAL PDZ FP-1,CAL PDZ FP-2,ARNT-TACC3 inh
COc1cccc(NC(=S)NNC(=O)C(C)n2nc(C)c([N+](=O)[O-])c2C)c1 (stereo not given),–,–,–
CN(Cc1cnccn1)Cc1nc(Cc2ccccc2F)no1,–,56.4,–
CN(CC(=O)Nc1ccccc1Br)C(=O)c1ccc2c(=O)n3c(nc2c1)CCC3,–,–,–
C[C@H]1CN([C@@H](C)CO)C(=O)CCCn2cc(nn2)CO[C@H]1CN(C)S(=O)(=O)c1ccccc1F,·,·,–
Cc1noc(C)c1NC(=O)N(C)C[C@H]1Oc2ccc(NC(=O)NC3CCCCC3)cc2C(=O)N([C@H](C)CO)C[C@H]1C,·,·,–
Cc1noc(C)c1NC(=O)Nc1ccc2c(c1)C(=O)N([C@@H](C)CO)C[C@@H](C)[C@@H](CN(C)C(=O)Nc1cccc3ccccc13)OCCCC[C@@H](C)O2,·,·,–
NC(=O)c1ccccc1[N+](=O)[O-],–,–,·
CC(/C=N/Nc1nnc(C)c(=O)[nH]1)=C\c1ccccc1,–,–,–
C/C(=N\Nc1nnc(C)c(=O)[nH]1)C(=O)O,–,–,66
COc1ccc(CCNC(=O)CCSCc2ccccc2F)cc1OC,·,41,–
O=C(O)CC(CC(=O)Nc1ccc(Oc2ccccc2)cc1)c1ccccc1 (stereo not given),–,–,–
Cc1ccc(S(=O)(=O)NCCCNS(C)(=O)=O)cc1,–,–,–
CC(CN1CCN(C)CC1)OC(=O)c1ccccc1Cl (stereo not given),–,–,–
O=C(C[n+]1ccccc1)N/N=C/c1cc(Br)ccc1F,–,–,·
COc1ccccc1NC(=O)N(C)C[C@@H]1Oc2ncc(C#CCN(C)C)cc2C(=O)N([C@@H](C)CO)C[C@H]1C,·,·,–
O=C(NCc1ccc2c(c1)OCO2)c1ccc2c(c1)OCO2,–,–,–
CCOc1ccc2c(c1)C(C)=CC(C)(C)N2C(=O)Nc1ccccc1,–,–,48
COc1ccccc1NC(=O)Cn1cnc2c(cnn2-c2ccccc2)c1=O,–,57.4,–
CC(=O)Nc1cccc(/C(C)=N/NS(=O)(=O)c2ccccc2)c1,–,–,·
O=C(O)C[C@H]1C[C@H]2c3cc(NC(=O)c4ccc5c(c4)OCO5)ccc3O[C@H]2[C@@H](CO)O1,·,·,–
CCc1ccc(NC(=O)CSc2ccc(-c3ccccn3)nn2)cc1,–,–,50.7
COc1ccc(S(=O)(=O)Nc2ccc3c(c2)C(=O)N([C@@H](C)CO)C[C@@H](C)[C@H](CN(C)C(=O)Nc2ccc(F)cc2)O3)cc1,·,·,–
Cc1ccccc1C(=O)c1cccn1CC(=O)NCCC1=CCCCC1,–,56,–
C[C@H]1CN([C@@H](C)CO)C(=O)Cc2cc(NS(C)(=O)=O)ccc2O[C@H]1CN(C)S(C)(=O)=O,·,·,–
COc1ccc(NC(=O)CSc2nnc(N)n2CC(=O)Nc2ccc(OC)cc2)cc1,–,52,–
SMILES,CAL PDZ FP-1,CAL PDZ FP-2,ARNT-TACC3 inh
CC(C)OC(=O)c1cc(C(=O)c2cc(F)ccc2O)coc1=N,–,–,·
O=C(NC(=S)NC1CCN(Cc2ccccc2)CC1)c1ccc(F)cc1,–,–,–
C[C@@H]1CN([C@H](C)CO)C(=O)c2cc(N(C)C)ccc2O[C@@H](C)CCCCO[C@@H]1CN(C)S(=O)(=O)c1cccs1,·,·,–
CO[C@@H]1CC[C@@H]2CCN(C)C(=O)C[C@@H](c3ccccc3)CN(C)C(=O)c3cccc(C#N)c3OC[C@H]1O2,·,·,–
O=C(CN1C(=O)C2C3C=CC(C3)C2C1=O)OCC(=O)c1ccc(Cl)cc1 (stereo not given),–,74,–
Cc1ccc(NC(=O)CCCc2ccccc2)c([N+](=O)[O-])c1,·,33.5,–
CCCNC(=O)C[C@@H]1CC[C@@H]2[C@H](COc3ccc(NC(=O)Nc4ccccc4F)cc3C(=O)N2C)O1,·,·,–

# Assay outcomes: PubChem BioAssay, Broad Institute
